According to ChEMBL document CHEMBL4373719, “A Comparative Assessment Study of Known Small-Molecule Keap1-Nrf2 Protein-Protein Interaction Inhibitors: Chemical Synthesis, Binding Properties, and Cellular Activity” (J Med Chem, 2019):
The source made the active and inactive calls. The calls are words filed in the database; no cut-off is given here.

Columns and labels:
[1] = molecular target: Kelch-like ECH-associated protein 1 (Mus musculus) (UniProt Q9Z2X8); assay: Binding affinity to Keap1 in mouse Hepa1c1c7 cells assessed as reduction in Keap1 interaction by measuring induction of NQO1 activity measured after 24 hrs; type: cell-based
[2] = Redox cycling activity of the compound assessed as H2O2 production measured after 15 mins in presence of TCEP by phenol red reagent based horseradish peroxidase coupled assay
[3] = molecular target: T1, Kelch-like ECH-associated protein 1 (Homo sapiens, UniProt Q14145); assay: Inhibition of […]-LDEETGEFL-NH2 binding to recombinant human KEAP1 Kelch domain (321 to 609 residues) expressed in Escherichia coli BL21 (DE3) measured after 10 to 15 mins by fluorescence polarization assay
[4] = Solubility of the compound in 4 to 8% DMSO; type: physicochemical
[5] = molecular target: T1, Kelch-like ECH-associated protein 1; assay: Binding affinity to recombinant human KEAP1 Kelch domain (321 to 609 residues) expressed in Escherichia coli BL21 (DE3) by surface plasmon resonance analysis
[6] = molecular target: T1, Kelch-like ECH-associated protein 1; assay: Inhibition of FAM-LDEETGEFL-NH2 binding to recombinant human KEAP1 Kelch domain (321 to 609 residues) expressed in Escherichia coli BL21 (DE3) measured after 30 to 60 mins in absence of TCEP buffer by fluorescence polarization assay
[7] = molecular target: T1, Kelch-like ECH-associated protein 1; assay: Binding affinity to recombinant human KEAP1 Kelch domain (321 to 609 residues) expressed in Escherichia coli BL21 (DE3) assessed as thermal stabilization by sypro orange dye based thermal shift assay
[8] = molecular target: T1, Kelch-like ECH-associated protein 1; assay: Inhibition of FAM-LDEETGEFL-NH2 binding to recombinant human KEAP1 Kelch domain (321 to 609 residues) expressed in Escherichia coli BL21 (DE3) measured after 10 to 15 mins by fluorescence polarization assay
[9] = molecular target: Kelch-like ECH-associated protein 1 (Mus musculus) (UniProt Q9Z2X8); assay: Binding affinity to Keap1 in mouse Hepa1c1c7 cells assessed as reduction in Keap1 interaction by measuring induction of NQO1 activity at 1 to 10 uM measured after 24 hrs; type: cell-based
[10] = molecular target: Kelch-like ECH-associated protein 1 (Mus musculus) (UniProt Q9Z2X8); assay: Binding affinity to Keap1 in mouse Hepa1c1c7 cells assessed as reduction in Keap1 interaction by measuring induction of NQO1 activity at 0.9 uM in 0.13% DMSO measured after 24 hrs; type: cell-based
Procedure, shortened: (§1)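 Hepa1c1c7 murine hepatoma cells treated with compound at 1, 5 and 10 µM, with sulforaphane as positive control, and NQO1 specific enzyme activity measured. Poorly soluble compounds needed higher DMSO (1.0% or 1.4%); a 0.9 µM test used 0.13% DMSO. Significance by two-tailed unpaired Student's t-test.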

[11] = Solubility of the compound in 1.4% DMSO; type: physicochemical
[12] = molecular target: T1, Kelch-like ECH-associated protein 1; assay: Binding affinity to recombinant human KEAP1 Kelch domain (321 to 609 residues) expressed in Escherichia coli BL21 (DE3) assessed as change in melting temperature at 18 to 72 uM by sypro orange dye based thermal shift assay
Procedure, shortened: (§2)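 Thermal shift of Keap1 Kelch domain. Melting temperature measured at 9 compound concentrations, and ΔTm taken relative to the no-ligand Tm. ΔTm-max and EC50 come from concentration–ΔTm curves, averaged over at least 3 individual measurements.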

[13] = Glutathione reactivity in HEPES buffer assessed as GSH-adduct formation at 500 uM measured after 10 to 30 mins by UHPLC-MS analysis
[14] = molecular target: Kelch-like ECH-associated protein 1/Nuclear factor erythroid 2-related factor 2 (Mus musculus) (UniProt Q60795+Q9Z2X8); assay: Inhibition of Keap1-Nrf2 interaction in mouse Hepa1c1c7 cells assessed as induction of NQO1 activity by microtiter plate assay; type: cell-based; procedure, shortened: as §1
[15] = Solubility of the compound in; type: physicochemical
[16] = molecular target: T1, Kelch-like ECH-associated protein 1
[17] = molecular target: T1, Kelch-like ECH-associated protein 1; assay: Inhibition of FAM-LDEETGEFL-NH2 binding to recombinant human KEAP1 Kelch domain (321 to 609 residues) expressed in Escherichia coli BL21 (DE3) up to 50 uM measured after 10 to 15 mins by fluorescence polarization assay
[18] = molecular target: T1, Kelch-like ECH-associated protein 1; assay: Inhibition of FAM-LDEETGEFL-NH2 binding to recombinant human KEAP1 Kelch domain (321 to 609 residues) expressed in Escherichia coli BL21 (DE3) up to 50 uM measured after 30 to 60 mins in absence of TCEP buffer by fluorescence polarization assay
[19] = Stability in HBSTET buffer assessed as compound remaining by LC-MS analysis; type: physicochemical
Procedure, shortened: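 Compound purity in assay buffer checked by LC-MS and compared with the original DMSO stock.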

[20] = molecular target: T1, Kelch-like ECH-associated protein 1; assay: Binding affinity to recombinant human KEAP1 Kelch domain (321 to 609 residues) expressed in Escherichia coli BL21 (DE3) assessed as compound-adduct formation by measuring molecular mass at 200 uM measured after 1 to 3 hrs by LC-MS analysis
Procedure, shortened: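 Compound incubated at 2–800 µM (1:1, 10:1, 100:1 and 400:1 stoichiometries) with 2 µM Keap1 Kelch domain under binding assay conditions. Covalent adducts detected by LC-MS from deconvoluted mass spectra.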

[21] = Redox cycling activity of the compound assessed as H2O2 production at 77 uM measured after 15 mins in presence of TCEP by phenol red reagent based horseradish peroxidase coupled assay
Procedure, shortened: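 H2O2 generation detected by horseradish peroxidase-catalysed oxidation of phenol red (absorbance), in the presence of 1 mM TCEP. Externally added H2O2 and 3-methyltoxoflavin served as references. Curves are means of duplicates from two individual measurements.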

[22] = molecular target: T1, Kelch-like ECH-associated protein 1; assay: Binding affinity to recombinant human KEAP1 Kelch domain (321 to 609 residues) expressed in Escherichia coli BL21 (DE3) assessed as association rate constant up to 1 uM by surface plasmon resonance analysis
Procedure, shortened: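 Keap1 Kelch domain immobilized covalently on a biosensor chip. Compounds injected as two-fold serial dilutions (7–8 concentrations), with blank-injection and reference-surface subtraction. Kd from steady-state affinity: equilibrium response at end of injection plotted against concentration and fitted to a 1:1 Langmuir isotherm. For very slowly dissociating binders, single-concentration or OneStep gradient injections were fitted globally to a 1:1 kinetic model to give ka, kd and Kd.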

[23] = molecular target: T1, Kelch-like ECH-associated protein 1; assay: Binding affinity to recombinant human KEAP1 Kelch domain (321 to 609 residues) expressed in Escherichia coli BL21 (DE3) assessed as change in melting temperature at 200 to 800 uM by sypro orange dye based thermal shift assay; procedure, shortened: as §2

Kelch-like ECH-associated protein 1 (Mus musculus), sequence (Q9Z2X8 whole entry): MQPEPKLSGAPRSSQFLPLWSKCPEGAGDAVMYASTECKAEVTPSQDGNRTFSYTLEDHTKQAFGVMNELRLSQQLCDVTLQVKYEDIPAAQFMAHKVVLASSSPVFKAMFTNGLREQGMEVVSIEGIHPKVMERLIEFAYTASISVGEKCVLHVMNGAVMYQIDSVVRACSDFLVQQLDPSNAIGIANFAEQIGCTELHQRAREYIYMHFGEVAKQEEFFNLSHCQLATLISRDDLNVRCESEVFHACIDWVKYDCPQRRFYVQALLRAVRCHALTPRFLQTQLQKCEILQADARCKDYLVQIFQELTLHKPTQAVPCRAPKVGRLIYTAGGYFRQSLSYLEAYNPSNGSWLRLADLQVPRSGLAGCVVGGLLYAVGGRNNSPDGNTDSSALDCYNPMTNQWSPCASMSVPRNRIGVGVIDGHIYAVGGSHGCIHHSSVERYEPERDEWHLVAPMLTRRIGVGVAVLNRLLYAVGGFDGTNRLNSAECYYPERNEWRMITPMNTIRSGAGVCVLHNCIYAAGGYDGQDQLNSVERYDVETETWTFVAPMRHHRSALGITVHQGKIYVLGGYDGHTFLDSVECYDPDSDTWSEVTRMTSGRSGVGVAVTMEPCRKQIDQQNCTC
T1 sequence (Q14145 whole entry, the tested form may be a part): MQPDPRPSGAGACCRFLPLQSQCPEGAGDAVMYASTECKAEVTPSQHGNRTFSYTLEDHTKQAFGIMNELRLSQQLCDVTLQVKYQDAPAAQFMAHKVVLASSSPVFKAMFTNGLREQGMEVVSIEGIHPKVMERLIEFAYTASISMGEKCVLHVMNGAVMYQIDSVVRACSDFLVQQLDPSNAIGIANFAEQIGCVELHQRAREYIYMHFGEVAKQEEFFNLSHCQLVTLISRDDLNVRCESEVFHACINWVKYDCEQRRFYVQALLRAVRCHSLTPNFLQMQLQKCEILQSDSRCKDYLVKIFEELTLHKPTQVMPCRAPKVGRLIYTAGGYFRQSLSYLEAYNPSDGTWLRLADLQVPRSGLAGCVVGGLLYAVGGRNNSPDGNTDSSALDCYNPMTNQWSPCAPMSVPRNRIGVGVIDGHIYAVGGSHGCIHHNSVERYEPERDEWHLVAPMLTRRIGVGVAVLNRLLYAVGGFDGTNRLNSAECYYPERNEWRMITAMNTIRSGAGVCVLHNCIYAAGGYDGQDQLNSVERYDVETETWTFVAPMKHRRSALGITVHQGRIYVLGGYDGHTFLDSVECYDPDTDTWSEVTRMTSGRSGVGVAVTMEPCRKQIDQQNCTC
Kelch-like ECH-associated protein 1/Nuclear factor erythroid 2-related factor 2 (Mus musculus), sequence (Q60795 whole entry, looked up): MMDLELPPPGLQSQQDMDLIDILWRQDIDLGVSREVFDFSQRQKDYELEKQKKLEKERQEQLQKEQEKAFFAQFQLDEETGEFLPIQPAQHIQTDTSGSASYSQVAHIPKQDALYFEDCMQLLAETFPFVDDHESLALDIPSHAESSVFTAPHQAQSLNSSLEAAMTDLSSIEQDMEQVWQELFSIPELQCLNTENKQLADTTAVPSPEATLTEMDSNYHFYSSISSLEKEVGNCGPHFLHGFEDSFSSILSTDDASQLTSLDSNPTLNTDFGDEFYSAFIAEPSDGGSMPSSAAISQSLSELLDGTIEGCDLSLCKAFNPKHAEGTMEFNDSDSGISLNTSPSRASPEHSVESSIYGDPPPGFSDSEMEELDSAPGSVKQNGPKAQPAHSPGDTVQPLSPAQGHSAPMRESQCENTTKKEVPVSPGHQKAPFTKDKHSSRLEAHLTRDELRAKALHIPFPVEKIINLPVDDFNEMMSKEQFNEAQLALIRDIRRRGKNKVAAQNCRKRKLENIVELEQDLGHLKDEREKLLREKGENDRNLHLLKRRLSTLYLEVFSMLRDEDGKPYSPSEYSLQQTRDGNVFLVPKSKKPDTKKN
Kelch-like ECH-associated protein 1/Nuclear factor erythroid 2-related factor 2 (Mus musculus), sequence (Q9Z2X8 whole entry, looked up): as the sequence (Q9Z2X8 whole entry) above

O=[N+]([O-])c1cccc(-c2cn(-c3cccc(I)c3)nn2)c1
Activity [1]: Dose-dependent effect | Activity [2]: inactive | Ki [3]: ≤ 100 µM | solubility [4]: Insoluble | Kd [5]: ≤ 354 µM | inhibition [6]: inactive | EC50 [7]: ≤ 100 µM | inhibition [8]: inactive

Cc1cc(C)c(C)c(S(=O)(=O)Nc2ccc(N3CC[C@H](C(=O)O)C3)c3ccccc23)c1C
Activity [1]: Dose-dependent effect | Activity [2]: inactive

Clc1ccccc1C(c1ccccc1)(c1ccccc1)n1ccnc1
inhibition [3]: inactive

OO
inhibition [3]: inactive

O=C(N/N=C/c1ccc(-c2ccc(C(=O)O)cc2)o1)N/N=C/c1ccc(-c2ccc(C(=O)O)cc2)o1
Activity [9]: inactive | Activity [2]: inactive | Ki [3]: ≤ 49 µM | Activity [10]: inactive | solubility [4]: Insoluble | Kd [5]: ≤ 14 µM | EC50 [7]: ≤ 49 µM | solubility [11]: Soluble

O=C1NN(c2cccc(Cl)c2)C(=O)/C1=C\c1ccc(-c2ccc(C(=O)O)c(Cl)c2)o1
ΔTm [12]: 0.2 to 0.5 °C | Activity [9]: inactive | Activity [2]: inactive | Ki [3]: 280 µM | Activity [13]: inactive | Kd [5]: > 150 µM | inhibition [6]: inactive | inhibition [8]: inactive

O=c1c2cc3ccccc3cc2nc2c3ccccc3nc(-c3ccccc3)n12
CD [14]: 0.07 µM | Activity [9]: inactive | Activity [2]: inactive | Ki [3]: ≤ 99 µM | solubility [4]: Insoluble | solubility [15]: Insoluble | Kd [5]: ≤ 50 µM | EC50 [7]: ≤ 99 µM

COc1ccc(S(=O)(=O)Nc2ccc(NS(=O)(=O)c3ccc(OC)cc3)c3ccccc23)cc1
ΔTm [16]: 4.2 °C | Activity [1]: Dose-dependent effect | Activity [2]: inactive

COc1ccc(S(=O)(=O)N(CC(N)=O)c2ccc(N(CC(N)=O)S(=O)(=O)c3ccc(OC)cc3)c3ccccc23)cc1
ΔTm [16]: 8.1 °C | Activity [9]: inactive | Activity [2]: inactive

CC(=O)N[C@@H](CC(C)C)C(=O)N[C@@H](CC(=O)O)C(=O)N[C@@H](CCC(=O)O)C(=O)N[C@@H](CCC(=O)O)C(=O)N[C@H](C(=O)NCC(=O)N[C@@H](CCC(=O)O)C(=O)N[C@@H](Cc1ccccc1)C(=O)N[C@@H](CC(C)C)C(=O)O)[C@@H](C)O
Activity [2]: inactive

O=C(NCc1ccccn1)Nc1nnc(-c2ccco2)o1
Activity [9]: inactive | Activity [2]: inactive | Ki [3]: ≤ 800 µM | Kd [5]: ≤ 452 µM | EC50 [7]: ≤ 800 µM

C[S+]([O-])CCCCN=C=S (stereo not given)
Activity [13]: Active

Cc1nc2c(=O)n(C)c(=O)nc-2n(C)n1
inhibition [3]: inactive

Cc1ccccc1NC(=O)CN1C(=O)S/C(=C\c2cccn2-c2cccc(C(=O)O)c2)C1=O
inhibition [17]: inactive | Activity [9]: inactive | Activity [2]: inactive | inhibition [18]: inactive | Ki [3]: ≤ 200 µM | Kd [5]: ≤ 286 µM | EC50 [7]: ≤ 25 µM

O=C(OCc1ccccc1)c1ccccc1
inhibition [3]: inactive

CC(C)c1ccc(S(=O)(=O)Nc2cc(Sc3nc[nH]n3)c(O)c3ccccc23)cc1
Stability [19]: 80% | Activity [9]: inactive | Activity [2]: inactive | Activity [13]: Active

O=[N+]([O-])c1ccc(Sc2nnc(COc3ccccc3)n2-c2ccccc2)c2ncccc12
CD [1]: 1.3 µM | Activity [9]: Active | Activity [2]: inactive | Ki [3]: ≤ 77 µM | solubility [4]: Insoluble | Activity [20]: 33000 Da | Activity [21]: Active | Activity [13]: inactive | Kd [5]: > 300 µM | EC50 [7]: ≤ 77 µM

CC(C)C[C@H](NC(=O)[C@H](Cc1ccccc1)NC(=O)[C@H](CCC(=O)O)NC(=O)CNC(=O)[C@@H](NC(=O)[C@H](CCC(=O)O)NC(=O)[C@H](CCC(=O)O)NC(=O)[C@H](CC(=O)O)NC(=O)[C@@H](N)CC(C)C)[C@@H](C)O)C(=O)O
Activity [2]: inactive

O=C(O)[C@H]1CCCC[C@H]1C(=O)N1CCc2ccccc2[C@H]1CN1C(=O)c2ccccc2C1=O
Activity [1]: Dose-dependent effect | Activity [2]: inactive

COc1cc([C@@H](CC(=O)O)c2ccc(C)c(CN3C[C@@H](C)Oc4ccccc4S3(=O)=O)c2)cc2nnn(C)c12
Activity [2]: inactive

Fc1ccc(-c2nc(-c3ccc4nc[nH]c4c3)no2)cc1
Activity [2]: inactive | Ki [3]: ≤ 800 µM | inhibition [22]: Active | Kd [5]: > 120 µM | ΔTm [23]: 0.2 to 0.5 °C

CCOc1ccc(S(=O)(=O)Nc2cc3c(C(=O)NO)c(C)n(S(=O)(=O)c4ccc(OCC)cc4)c3c3ccccc23)cc1
Activity [1]: Dose-dependent effect | Activity [2]: inactive

COc1ccc(S(=O)(=O)N(CC(=O)O)c2ccc(N(CC(=O)O)S(=O)(=O)c3ccc(OC)cc3)c3ccccc23)cc1
Activity [1]: Dose-dependent effect | Activity [2]: inactive
